The assay deals with NF-κB. As to the kind of experiment: NF-κB activation using THP1-Blue NF-κB cells. The format is cell-based, human. Conditions: compound alone, 5 μM, 20h. The gist of the method: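 THP1-Blue NF-κB cells carry a stably integrated NF-κB-inducible SEAP. They were plated at 10^5 cells/well in RPMI with 10% FBS, penicillin, streptomycin and Normocin, then treated for 20 h with 5 μM test compound (0.5% DMSO final), alone or with LPS at 10 ng/mL. Supernatant SEAP was read colorimetrically at 630 nm. Signals were two-point normalized: baseline (vehicle or LPS) 100%, reference hit 200%.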

In the case of `Cc1ccc2c(c1)-c1nc(NC(=O)c3ccc(S(=O)(=O)N4CCCCC4)cc3)sc1C2` [Compound 12r, N-(5-methyl-8H-indeno[1,2-d]thiazol-2-yl)-4-(piperidin-1-ylsulfonyl)benzamide], the “NF-κB activity (in words, SAR text to Table 1)” value (“NF-κB activity” for short) is “weakly active”. Consider `Cc1ccc2c(c1)-c1nc(NC(=O)c3ccc(S(=O)(=O)N4CCCCC4)cc3)sc1CC2` [Compound 12s, N-(8-methyl-4,5-dihydronaphtho[1,2-d]thiazol-2-yl)-4-(piperidin-1-ylsulfonyl)benzamide], for which the “NF-κB activity” value is recorded as “weakly active”.

For the molecule `C#Cc1ccc(C)c(-c2csc(NC(=O)c3ccc(S(=O)(=O)N4CCCCC4)cc3)n2)c1` [Compound 12t, N-(4-(5-ethynyl-2-methylphenyl)thiazol-2-yl)-4-(piperidin-1-ylsulfonyl)benzamide], the “NF-κB activity” value is “inactive”.

For the molecule `CCc1ccc(C)c(-c2csc(NC(=O)c3ccc(S(=O)(=O)N4CCCCC4)cc3)n2)c1` [Compound 12u, N-(4-(5-ethyl-2-methylphenyl)thiazol-2-yl)-4-(piperidin-1-ylsulfonyl)benzamide], the “NF-κB activity” value was “regained the NF-κB activity”. For `Cc1ccc(C)c(-c2c[nH]c(NC(=O)c3ccc(S(=O)(=O)N4CCCCC4)cc3)n2)c1` [Compound 18a, N-(4-(2,5-dimethylphenyl)-1H-imidazol-2-yl)-4-(piperidin-1-ylsulfonyl)benzamide] the value was “none of these molecules that replaced the thiazole functionality was active”; for `Cc1ccc(C)c(-c2cccc(NC(=O)c3ccc(S(=O)(=O)N4CCCCC4)cc3)n2)c1` [Compound 18b, N-(6-(2,5-dimethylphenyl)pyridin-2-yl)-4-(piperidin-1-ylsulfonyl)benzamide], “none of these molecules that replaced the thiazole functionality was active”; for `Cc1ccc(C)c(-c2ccc(NC(=O)c3ccc(S(=O)(=O)N4CCCCC4)cc3)nc2)c1` [Compound 18c, N-(5-(2,5-dimethylphenyl)pyridin-2-yl)-4-(piperidin-1-ylsulfonyl)benzamide], “none of these molecules that replaced the thiazole functionality was active”. For `Cc1ccc(C)c(-c2ccc(NC(=O)c3ccc(S(=O)(=O)N4CCCCC4)cc3)cn2)c1` [Compound 18d, N-(6-(2,5-dimethylphenyl)pyridin-3-yl)-4-(piperidin-1-ylsulfonyl)benzamide] the value was “none of these molecules that replaced the thiazole functionality was active”; for `Cc1ccc(C)c(-c2cnc(NC(=O)c3ccc(S(=O)(=O)N4CCCCC4)cc3)s2)c1` [Compound 18e, N-(5-(2,5-dimethylphenyl)thiazol-2-yl)-4-(piperidin-1-ylsulfonyl)benzamide], “none of these molecules that replaced the thiazole functionality was active”. For `Cc1ccc(C)c(-c2nnc(NC(=O)c3ccc(S(=O)(=O)N4CCCCC4)cc3)s2)c1` [Compound 18f, N-(5-(2,5-dimethylphenyl)-1,3,4-thiadiazol-2-yl)-4-(piperidin-1-ylsulfonyl)benzamide] the value was “none of these molecules that replaced the thiazole functionality was active”; for `CCN(CC)c1sc(NC(=O)c2ccc(S(=O)(=O)N3CCCCC3)cc2)nc1-c1cc(C)ccc1C` [Compound 18g, N-(5-(diethylamino)-4-(2,5-dimethylphenyl)thiazol-2-yl)-4-(piperidin-1-ylsulfonyl)benzamide], “completely inactive”. In the case of `Cc1ccc(C)c(-c2nc(NC(=O)c3ccc(S(=O)(=O)N4CCCCC4)cc3)sc2N2CCCCC2)c1` [Compound 18h, N-(4-(2,5-dimethylphenyl)-5-(piperidin-1-yl)thiazol-2-yl)-4-(piperidin-1-ylsulfonyl)benzamide], the “NF-κB activity” value is “completely inactive”. Under `Cc1ccc(C)c(-c2nc(NC(=O)c3ccc(S(=O)(=O)N4CCCCC4)cc3)sc2-c2ccccc2)c1` [Compound 18i, N-(4-(2,5-dimethylphenyl)-5-phenylthiazol-2-yl)-4-(piperidin-1-ylsulfonyl)benzamide] stands “completely inactive”.

For the molecule `Cc1ccc(C)c(-c2nc(NC(=O)c3ccc(S(=O)(=O)N4CCCCC4)cc3)sc2-c2ccco2)c1` [Compound 18j, N-(4-(2,5-dimethylphenyl)-5-(furan-2-yl)thiazol-2-yl)-4-(piperidin-1-ylsulfonyl)benzamide], the “NF-κB activity” value is “completely inactive”.

`CCSc1sc(NC(=O)c2ccc(S(=O)(=O)N3CCCCC3)cc2)nc1-c1cc(C)ccc1C` [Compound 18k, N-(4-(2,5-dimethylphenyl)-5-(ethylthio)thiazol-2-yl)-4-(piperidin-1-ylsulfonyl)benzamide]: the “NF-κB activity” value was “completely inactive”. For `CCOc1sc(NC(=O)c2ccc(S(=O)(=O)N3CCCCC3)cc2)nc1-c1cc(C)ccc1C` [Compound 18l, N-(4-(2,5-dimethylphenyl)-5-ethoxythiazol-2-yl)-4-(piperidin-1-ylsulfonyl)benzamide] the value was “partial activity”; for `C#Cc1sc(NC(=O)c2ccc(S(=O)(=O)N3CCCCC3)cc2)nc1-c1cc(C)ccc1C` [Compound 18o, N-(4-(2,5-dimethylphenyl)-5-ethynylthiazol-2-yl)-4-(piperidin-1-ylsulfonyl)benzamide], “weak activity”. For `CCC#Cc1sc(NC(=O)c2ccc(S(=O)(=O)N3CCCCC3)cc2)nc1-c1cc(C)ccc1C` [Compound 18p, N-(5-(but-1-yn-1-yl)-4-(2,5-dimethylphenyl)thiazol-2-yl)-4-(piperidin-1-ylsulfonyl)benzamide] the value was “very potent”; for `Cc1ccc(C)c(-c2csc(NCc3ccc(S(=O)(=O)N4CCCCC4)cc3)n2)c1` [Compound 34a, 4-(2,5-dimethylphenyl)-N-(4-(piperidin-1-ylsulfonyl)benzyl)thiazol-2-amine], “inactive”. For `Cc1ccc(C)c(-c2csc(N(C)C(=O)c3ccc(S(=O)(=O)N4CCCCC4)cc3)n2)c1` [Compound 34c, N-(4-(2,5-dimethylphenyl)thiazol-2-yl)-N-methyl-4-(piperidin-1-ylsulfonyl)benzamide] the value was “inactive”. Consider `C#CCN(C(=O)c1ccc(S(=O)(=O)N2CCCCC2)cc1)c1nc(-c2cc(C)ccc2C)cs1` [Compound 34d, N-(4-(2,5-dimethylphenyl)thiazol-2-yl)-4-(piperidin-1-ylsulfonyl)-N-(prop-2-yn-1-yl)benzamide], for which the “NF-κB activity” value is “inactive”. Under `Cc1ccc(C)c(-c2csc(NC(=O)c3ccc(S(=O)(=O)N4CCCCC4)cn3)n2)c1` [Compound 42a, N-(4-(2,5-dimethylphenyl)thiazol-2-yl)-5-(piperidin-1-ylsulfonyl)picolinamide] stands “loss of activity”; under `Cc1ccc(C)c(-c2csc(NC(=O)c3ccc(S(=O)(=O)N4CCCCC4)nc3)n2)c1` [Compound 42b, N-(4-(2,5-dimethylphenyl)thiazol-2-yl)-6-(piperidin-1-ylsulfonyl)nicotinamide], “loss of activity”; under `Cc1ccc(C)c(-c2csc(NC(=O)c3ccc(S(=O)(=O)N4CCCCC4)s3)n2)c1` [Compound 42c, N-(4-(2,5-dimethylphenyl)thiazol-2-yl)-5-(piperidin-1-ylsulfonyl)thiophene-2-carboxamide], “loss of activity”.

`Cc1ccc(C)c(-c2csc(NC(=O)c3ccc(S(=O)(=O)N4CCCCC4)c(Cl)c3)n2)c1` [Compound 42d, 3-chloro-N-(4-(2,5-dimethylphenyl)thiazol-2-yl)-4-(piperidin-1-ylsulfonyl)benzamide]: the “NF-κB activity” value is “retained NF-κB activity”.

As to `Cc1ccc(C)c(-c2csc(NC(=O)c3ccc(S(=O)(=O)N4CCCCC4)c(Br)c3)n2)c1` [Compound 42e, 3-bromo-N-(4-(2,5-dimethylphenyl)thiazol-2-yl)-4-(piperidin-1-ylsulfonyl)benzamide], the “NF-κB activity” value is reported as “retained NF-κB activity”. For `Cc1ccc(C)c(-c2csc(NC(=O)c3ccc(S(=O)(=O)N4CCCCC4)c([N+](=O)[O-])c3)n2)c1` [Compound 42f, N-(4-(2,5-dimethylphenyl)thiazol-2-yl)-3-nitro-4-(piperidin-1-ylsulfonyl)benzamide] the value was “decline in activity”. Under `COc1cc(C(=O)Nc2nc(-c3cc(C)ccc3C)cs2)ccc1S(=O)(=O)N1CCCCC1` [Compound 42g, N-(4-(2,5-dimethylphenyl)thiazol-2-yl)-3-methoxy-4-(piperidin-1-ylsulfonyl)benzamide] stands “decline in activity”; under `Cc1ccc(C)c(-c2csc(NC(=O)c3ccc(S(=O)(=O)N4CCCCC4)cc3Cl)n2)c1` [Compound 42h, 2-chloro-N-(4-(2,5-dimethylphenyl)thiazol-2-yl)-4-(piperidin-1-ylsulfonyl)benzamide], “significantly dropped”. Under `Cc1ccc(C)c(-c2csc(NC(=O)c3ccc(S(=O)(=O)N4CCCCC4)cc3Br)n2)c1` [Compound 42i, 2-bromo-N-(4-(2,5-dimethylphenyl)thiazol-2-yl)-4-(piperidin-1-ylsulfonyl)benzamide] stands “significantly dropped”; under `COc1cc(S(=O)(=O)N2CCCCC2)ccc1C(=O)Nc1nc(-c2cc(C)ccc2C)cs1` [Compound 42j, N-(4-(2,5-dimethylphenyl)thiazol-2-yl)-2-methoxy-4-(piperidin-1-ylsulfonyl)benzamide], “significantly dropped”.

(Values after article PMC8992012 (Bioorganic & medicinal chemistry, 2021).)
